Results on 13 compounds are retold here after ChEMBL document CHEMBL1124174, “Substituted benzamides. 1. Potential nondopaminergic antagonists of chemotherapy-induced nausea and emesis” (J Med Chem, 1988).

pIC50: −log10 of the molar value. Values joined by “and” are separate entries in the source; they are usually repeats but may differ in a detail not shown here. Equal values may be shown once.

Assay [1] has as its system Canis familiaris. Briefly: In vivo antagonism of cisplatin-induced emesis in dog measured as emetic episodes, twice the dose of 3 mg/kg in 2 dogs. The assay is classed as functional, Canis lupus familiaris. In short, it runs like this:
(§1)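 Nonfasted mature male or female beagles were dosed sc twice, 30 min before and 120 min after cisplatin (3 mg/kg iv; 3 mg/mL in warm 0.9% saline, used immediately). Emesis was observed up to 5 h; events within 2 min counted as one episode. Results were given as mean emetic episodes and % protection versus a dynamic control (historical and concurrent saline means pooled). t test versus saline.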

Assay [2] addresses D(2) dopamine receptor (Rattus norvegicus, UniProt P61169). Nature of the assay: In vitro antagonistic activity against Dopamine receptor D2 was evaluated for the inhibition of [3H]spiperone binding. In short, it runs like this: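 Rat striatal membranes were prepared by differential centrifugation in 50 mM Tris pH 7.4 at 4 °C. Membrane protein (10 mg) was incubated 15 min at 37 °C with 0.1 nM [3H]spiperone and varying competitor concentrations. Buffer: 50 mM Tris HCl pH 7.5, 0.1% ascorbic acid, pargyline, 120 mM NaCl, 5 mM KCl, 2 mM CaCl2, 1 mM MgCl2. (+)-Butaclamol defined nonspecific binding. Bound ligand was collected by filtration and scintillation counted. IC50 by log-logit regression.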

Assay [3] concerns Mustela putorius furo. Briefly: In vivo antagonism of cisplatin-induced emesis in ferret measured as percentage protection for twice the dose of 3 mg/kg and in 3 ferrets. Type of assay: functional. In short, it runs like this: (§2)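 Nonfasted castrated male Fitch ferrets (1–1.5 kg) had jugular catheters implanted ≥48 h earlier under anesthesia. Compounds or saline were given iv twice, 5 min before and 90 min after cisplatin (12 mg/kg iv; 12 mg/mL in warm 0.9% saline). Emesis was observed up to 4 h; events within 1 min counted as one episode. Results were given as mean emetic episodes and % protection versus a pooled historical/concurrent control. t test versus saline.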

Assay [4] deals with Mustela putorius furo. Briefly: In vivo antagonism of cisplatin-induced emesis in ferret measured as emetic episodes, twice the dose of 3 mg/kg and in 3 ferrets. Type of assay: functional. In short, it runs like this:
as §2

In assay [5] the test system is Canis familiaris. Briefly: In vivo antagonism of cisplatin-induced emesis in dog measured as percentage protection for twice the dose of 3 mg/kg in 2 dogs. The assay is classed as functional, Canis lupus familiaris. Summed up:
as §1

Assay [6] addresses D(2) dopamine receptor (Rattus norvegicus) (UniProt P61169). Nature of the assay: In vivo antagonistic activity against dopamine D2 receptor was measured as catalepsy in rat when administered subcutaneously. The assay is classed as functional, organism-based. In short, it runs like this: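 Male Long Evans rats (275 g) received graded sc doses in dilute aqueous HCl (pH 4.5-5.5). They were observed 180 min for catalepsy, scored when the animal stayed stationary ≥15 s on a four-cork template.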

The target in assay [7] is D(2) dopamine receptor (Canis lupus familiaris) (UniProt Q9GJU1). Briefly: In vivo antagonism activity against dopamine D2 receptor was measured as emesis in dog when administered subcutaneously. Type of assay: functional, organism-based.
D(2) dopamine receptor (Canis lupus familiaris), sequence (Q9GJU1 whole entry): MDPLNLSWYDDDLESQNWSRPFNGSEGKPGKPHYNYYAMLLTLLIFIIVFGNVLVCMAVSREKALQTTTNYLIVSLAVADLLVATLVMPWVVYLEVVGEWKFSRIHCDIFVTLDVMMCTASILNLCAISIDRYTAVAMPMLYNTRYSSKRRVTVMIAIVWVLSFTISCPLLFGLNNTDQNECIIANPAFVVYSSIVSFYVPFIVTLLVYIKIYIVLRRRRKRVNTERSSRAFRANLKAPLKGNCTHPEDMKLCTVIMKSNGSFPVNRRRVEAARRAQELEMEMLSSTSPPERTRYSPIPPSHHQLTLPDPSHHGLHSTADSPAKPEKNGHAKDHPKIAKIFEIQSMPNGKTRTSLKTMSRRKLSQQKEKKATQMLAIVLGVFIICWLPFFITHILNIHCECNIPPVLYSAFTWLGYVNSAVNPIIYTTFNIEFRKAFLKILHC
The target of assay [8] is D(2) dopamine receptor (Rattus norvegicus) (UniProt P61169). Nature of the assay: In vivo antagonism activity against D2 receptor was measured as stereotypy in rat when administered subcutaneously. The assay is classed as functional, organism-based. In short, it runs like this:
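Male Long Evans rats (275 g) were dosed sc in dilute aqueous HCl (pH 4.5-5.5) 30 min before apomorphine (1 mg/kg sc).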

Assay [9] concerns Canis familiaris. Briefly: In vivo antagonism of cisplatin-induced emesis in dog measured as percentage protection for twice the dose of 6 mg/kg in 2 dogs. Type of assay: functional, Canis lupus familiaris. In short, it runs like this: as §1
Assay [10] has as its system Mustela putorius furo. Briefly: In vivo antagonism of cisplatin-induced emesis in ferret measured as emetic episodes, twice the dose of 0.3 mg/kg and in 3 ferrets. The assay is classed as functional. In short, it runs like this: as §2
Assay [11] relates to Canis familiaris. Briefly: In vivo antagonism of cisplatin-induced emesis in dog measured as percentage protection for twice the dose of 1 mg/kg in 2 dogs. Type of assay: functional, Canis lupus familiaris. Summed up:
as §1

Assay [12] deals with Canis familiaris. Nature of the assay: In vivo antagonism of cisplatin-induced emesis in dog measured as emetic episodes, twice the dose of 1 mg/kg in 2 dogs. Type of assay: functional, Canis lupus familiaris. Summed up: as §1
Assay [13] has as its system Mustela putorius furo. Briefly: In vivo antagonism of cisplatin-induced emesis in ferret measured as percentage protection for twice the dose of 0.3 mg/kg and in 3 ferrets. The assay is classed as functional. In short, it runs like this:
as §2

The test system of assay [14] is Mustela putorius furo. Nature of the assay: In vivo antagonism of cisplatin-induced emesis in ferret measured as emetic episodes, twice the dose of 1 mg/kg and in 3 ferrets. Type of assay: functional. In short, it runs like this: as §2
The test system of assay [15] is Mustela putorius furo. Nature of the assay: In vivo antagonism of cisplatin-induced emesis in ferret measured as percentage protection for twice the dose of 1 mg/kg and in 3 ferrets. The assay is classed as functional. In short, it runs like this: as §2
For assay [16], the system named is Canis familiaris. Nature of the assay: In vivo antagonism of cisplatin-induced emesis in dog measured as emetic episodes, twice the dose of 6 mg/kg in 2 dogs. Type of assay: functional, Canis lupus familiaris. In short, it runs like this: as §1
For assay [17], the system named is Canis familiaris. Briefly: In vivo antagonism of cisplatin-induced emesis in dog measured as emetic episodes, twice the dose of 3 mg/kg in 3 dogs. Type of assay: functional, Canis lupus familiaris. Summed up:
as §1

Assay [18] relates to Canis familiaris. Briefly: In vivo antagonism of cisplatin-induced emesis in dog measured as emetic episodes, twice the dose of 6 mg/kg in 3 dogs. The assay is classed as functional, Canis lupus familiaris. Summed up: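 Nonfasted mature male or female beagles received test compound or saline sc twice, 30 min before and 120 min after cisplatin (3 mg/kg iv; 3 mg/mL in warm 0.9% saline, used at once). Emesis observed up to 5 h. Emetic episode = expulsion of stomach content; events within 2 min counted as one. Protection calculated against a dynamic control (historical mean pooled with concurrent saline control).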

In assay [19] the test system is Canis familiaris. Nature of the assay: In vivo antagonism of cisplatin-induced emesis in dog measured as percentage protection for twice the dose of 0.3 mg/kg in 2 dogs. The assay is classed as functional, Canis lupus familiaris. In short, it runs like this: as §1
Assay [20] relates to Mustela putorius furo. Nature of the assay: In vivo antagonism of cisplatin-induced emesis in ferret measured as emetic episodes, twice the dose of 0. 3 mg/kg and in 3 ferrets. The assay is classed as functional. In short, it runs like this: as §2
Assay [21] deals with Mustela putorius furo. Briefly: In vivo antagonism of cisplatin-induced emesis in ferret measured as percentage protection for twice the dose of 3 mg/kg.
The subject of assay [22] is Canis familiaris. Briefly: In vivo antagonism of cisplatin-induced emesis in dog measured as emetic episodes, twice the dose of 0.3 mg/kg in 2 dogs. Type of assay: functional, Canis lupus familiaris. Summed up:
as §1

In assay [23] the test system is Mustela putorius furo. Briefly: In vivo antagonism of cisplatin-induced emesis in ferret measured as percentage protection for twice the dose of 3 mg/kg and in 2 ferrets. The assay is classed as functional. In short, it runs like this:
as §2

D(2) dopamine receptor (Rattus norvegicus), sequence (P61169 whole entry): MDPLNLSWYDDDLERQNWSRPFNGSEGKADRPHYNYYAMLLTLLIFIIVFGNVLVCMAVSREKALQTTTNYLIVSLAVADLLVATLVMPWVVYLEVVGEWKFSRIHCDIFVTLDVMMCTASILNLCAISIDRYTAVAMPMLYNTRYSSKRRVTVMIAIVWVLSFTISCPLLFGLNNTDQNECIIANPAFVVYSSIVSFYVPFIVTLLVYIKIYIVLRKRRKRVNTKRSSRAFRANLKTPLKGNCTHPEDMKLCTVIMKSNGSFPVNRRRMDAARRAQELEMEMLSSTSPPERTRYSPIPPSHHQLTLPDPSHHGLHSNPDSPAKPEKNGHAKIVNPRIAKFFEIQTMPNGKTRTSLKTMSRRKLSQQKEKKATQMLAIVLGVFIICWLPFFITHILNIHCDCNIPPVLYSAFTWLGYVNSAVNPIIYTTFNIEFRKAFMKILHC
D(2) dopamine receptor, sequence (P61169 whole entry): as above

Turning to `CCN(CC)CCNC(=O)c1cc(Cl)c(N)cc1OCC(=O)c1ccccc1`, the Emetic episodes in assay [1] amounted to 1.5; in assay [4], 0. The negative logarithm of the IC50 (pIC50) in assay [2] was < 6.00. Moreover, the Protection was 100% in assay [3] and 88% in assay [5]. For the same compound, the figures for the ED50 in assay [6], in assay [7] and in [8] were > 40 mg/kg, > 3 mg/kg and > 40 mg/kg, respectively.

Take `C=CCOc1cc(N)c(Cl)cc1C(=O)NCCN(CC)CC`: the Protection is 90% in assay [9]; 72% in assay [11]; 95% in assay [3]; 30% in assay [13]; 56% in assay [15]. The Emetic episodes is recorded as 4.7 in assay [10]; 3.5 in assay [12]; 0.3 in assay [4]; 3 in [14]; 1 in [16]. The pIC50 in assay [2] was < 6.00. Also, the values for the ED50 in assay [6], in [7] and in [8] were > 40 mg/kg, > 1 mg/kg and > 40 mg/kg, respectively.

`CCN(CC)CCNC(=O)c1cc(Cl)c(N)cc1OC(C)C#N` (stereo unspecified): the Emetic episodes came out at 2.5 in assay [1] and 2.7 in assay [4]. The pIC50 in assay [2] was < 6.00. Also, the results for the Protection in [3] and in [5] were 63% and 80%, respectively. The figures for the ED50 in assay [6], in [7] and in assay [8] were > 40 mg/kg, > 3 mg/kg and > 40 mg/kg, respectively.

As for `C=CCN1CCCC1CNC(=O)c1cc2nn[nH]c2cc1OC` (stereo unspecified) [ALIZAPRIDE], the Emetic episodes in assay [17] is reported as 4.3; in assay [18] it was 4.7; in assay [4], 5. The Protection in [3] was 27%; in [5] (3 mg/kg), 69% and 66%. For the same compound, the ED50 was > 40 mg/kg in assay [6], 0.3 mg/kg in [7] and > 40 mg/kg in assay [8].

Take `CCN(CC)CCNC(=O)c1cc(Cl)c(N)cc1OCC1COC(C)(C)O1` (stereo unspecified): the Emetic episodes in assay [1] is recorded as 4; in assay [4] it was 2. Further, the pIC50 in [2] was < 6.00. For the same compound, the Protection in assay [3] was found to be 72%; in assay [5] it was 68%. The values for the ED50 in [6], in assay [7] and in [8] were > 40 mg/kg, > 3 mg/kg and > 40 mg/kg, respectively.

Turning to `C=CCCOc1cc(N)c(Cl)cc1C(=O)NCCN(CC)CC`, the Emetic episodes was 3.5 in [1] and 3.7 in assay [4]. The pIC50 in assay [2] was < 6.00. Further, the Protection was 50% in [3] and 71% in assay [5]. For the same compound, the ED50 was > 40 mg/kg in assay [6], > 3 mg/kg in [7] and > 40 mg/kg in [8].

Turning to `CCN(CC)CCN1C(=O)c2cc(Cl)c(NC=O)cc2OC(C)=C1C`, the results for the Protection in assay [19], in assay [21] and in assay [3] were 25%, 32% and 100%, respectively. Also, the Emetic episodes in assay [20] is 4.7; in assay [4], 0; in assay [22] it was 9.5. Further, in [2], the pIC50 was < 6.00. In addition, the ED50 in assay [6] was > 40 mg/kg; in assay [7], > 3 mg/kg; in assay [8] it was > 40 mg/kg.

As for `CCN(CC)CCNC(=O)c1cc(Cl)c(N)cc1OCC#N`, the Emetic episodes is listed as 4.7 in assay [17] and 0.7 in [4]. Moreover, the pIC50 in assay [2] was < 6.00. For the same compound, the Protection in assay [3] amounted to 90%; in [5], 63%. Moreover, the ED50 in [6] is > 40 mg/kg; in [7] it was > 3 mg/kg; in assay [8], > 40 mg/kg.

Turning to `CCCOc1cc(N)c(Cl)cc1C(=O)NCCN(CC)CC`, the results for the Protection in assay [9] and in [3] were 40% and 70%, respectively. The pIC50 in assay [2] is < 6.00. Further, the Emetic episodes in assay [4] was 2; in [16] it was 8. Besides, the ED50 was > 40 mg/kg in [6], > 3 mg/kg in [7] and > 40 mg/kg in [8].

As for `CCN(CC)CCNC(=O)c1cc(Cl)c(N)cc1OCC(C)=O`, the Protection in [19] is on record as 60%; in assay [9], 96%; in [11], 92%; in assay [3] it was 90%; in assay [13], 44%; in assay [15], 38%. In addition, the Emetic episodes in [10] came out at 4; in assay [12] it was 1.5; in [4], 0.7; in assay [22], 5; in assay [14] it was 4.5; in assay [16], 0.5. Further, in [2], the pIC50 is < 6.00. The ED50 in assay [6] is > 40 mg/kg; in [7] it was > 3 mg/kg; in assay [8] it was > 40 mg/kg.

Consider `CCN(CC)CCNC(=O)c1cc(Cl)c(N)cc1OCC(OC)OC`, for which the Emetic episodes is 6.7 in assay [20], 1.5 in assay [12] and 1.3 in assay [4]. The Protection is 88% in assay [11], 82% in assay [3] and 0% in [13]. Further, the negative-log IC50 (pIC50) in assay [2] is < 6.00. Moreover, the ED50 in assay [6] is > 40 mg/kg; in assay [7] it was > 3 mg/kg; in [8] it was > 40 mg/kg.

On to `CCN(CC)CCNC(=O)c1cc(Cl)c(N)cc1O`, for which the Protection worked out at 84% in [9] and 40% in assay [23]. Besides, in assay [2], the pIC50 was < 6.00. The values for the ED50 in assay [6], in [7] and in [8] were > 40 mg/kg, > 1 mg/kg and > 40 mg/kg, respectively. In assay [16], this compound showed an Emetic episodes of 2.

For `C=C(C)COc1cc(N)c(Cl)cc1C(=O)NCCN(CC)CC`, the Emetic episodes in assay [1] came out at 4; in assay [4], 2.3. In addition, in assay [2], the pIC50 is < 6.00. Also, the Protection in assay [3] worked out at 70%; in [5] it was 68%. Also, the ED50 was > 40 mg/kg in assay [6], > 3 mg/kg in assay [7] and > 40 mg/kg in assay [8].

A word on the pIC50: it is the negative decadic logarithm of the IC50, by convention in mol/L. A higher pIC50 goes with a low IC50. A word on the ED50: it is the midpoint of the dose-response relation. Low values mean an effect at a small dose, high ones a need for a large dose.
